Source: PubChem BioAssay
In the library only some 2.6% were active in any assay of this set; here they are far more common.
TDP2 absorb: TDP2 (human) inhibition, absorbance primary screen | recombinant TDP2, T5PNP hydrolysis, p-nitrophenol absorbance 415 nm | inhibition, % at 12.8 µM | actives 0.34% (n = 370,000) | O95551;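 active means inhibition above the mean of all tested compounds plus 3 SD, set per campaign, cut at about 25% in these data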;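 further: 0% = DMSO with enzyme and 100% = buffer with substrate but no TDP2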
Target sequence (O95551 whole entry, looked up): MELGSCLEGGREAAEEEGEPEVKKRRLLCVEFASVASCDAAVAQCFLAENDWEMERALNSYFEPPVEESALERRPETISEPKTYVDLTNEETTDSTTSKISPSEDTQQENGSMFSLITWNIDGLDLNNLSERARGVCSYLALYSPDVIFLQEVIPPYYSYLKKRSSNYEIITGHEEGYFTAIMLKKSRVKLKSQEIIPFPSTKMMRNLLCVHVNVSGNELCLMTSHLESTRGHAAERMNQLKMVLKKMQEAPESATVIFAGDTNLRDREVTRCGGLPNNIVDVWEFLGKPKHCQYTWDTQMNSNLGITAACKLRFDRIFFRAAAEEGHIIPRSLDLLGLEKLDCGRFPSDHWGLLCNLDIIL
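System – recombinant human TDP2 · Amount – 120 nM TDP2 per well · Buffer or medium – Mg2+-containing Tris-HCl buffer, pH 7.5 · Reagent – T5PNP substrate, 5 mM · Dosing – 12.8 µM single point, 1% DMSO · Incubation – 2 h at 37 °C · Measured by – epi absorbance · Read-out basis – percent inhibition · Benchmarks – high control without enzyme, low control DMSO plus TDP2 · Repeats – singlicate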
Apaf1 inhib: human Apaf-1 inhibition; inhibition, % at 20 µM; actives 0.71% (n = 330,000); O14727; reconstituted apoptosome caspase-3 activity, DEVD-Rh110 fluorescence; active means inhibition of at least 40% at 20 µM;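 further: plate controls were DMSO wells for no effect and DEVD-CHO caspase inhibitor wells for full effect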
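Medium: Hepes buffer, pH 7.5 / System: biochemical Apaf-1 apoptosome reconstitution / Measured by: Rh110 fluorescence, excitation 480 nm, emission 540 nm / Times: compound with Apaf-1, dATP, procaspase-3 30 min, then 50 min reaction, room temperature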
PAD4 inh: PAD4 (human) enzyme inhibition; recombinant PAD4, RCA probe fluorescence polarization; inhibition, % at 6.36 µM; actives 0.41% (n = 330,000);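 active means percent inhibition above a cutoff equal to the mean of all tested compounds plus 3 SD, cut at about 15% in these data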;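 further: 0% = PAD4 with RCA probe and DMSO and 100% = probe without PAD4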
GSTO1 counter: counter-screen for RBBP9 inhibitors: inhibitors of human GSTO1; P78417; recombinant GSTO1, activity-based probe fluorescence polarization; inhibition, % at 5.96 µM; actives 1.1% (n = 300,000);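 active means inhibition above the campaign mean inhibition plus 3 SD, cut at about 35% in these data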;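 further: 0% = GSTO1-1 with DMSO and 100% = wells lacking GSTO1-1 enzyme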
Target sequence (P78417 whole entry, looked up): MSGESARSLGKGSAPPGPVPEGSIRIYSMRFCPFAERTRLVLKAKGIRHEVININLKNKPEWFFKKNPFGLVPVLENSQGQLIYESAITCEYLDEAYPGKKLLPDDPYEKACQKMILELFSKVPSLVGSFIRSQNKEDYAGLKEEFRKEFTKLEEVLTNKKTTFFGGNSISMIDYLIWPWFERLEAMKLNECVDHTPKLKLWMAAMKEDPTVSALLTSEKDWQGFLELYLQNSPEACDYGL
PRMT1 FP inh: blocks human protein arginine methyltransferase 1 | actives 1.3% (n = 370,000) | Q99873 | recombinant PRMT1, activity-based probe fluorescence polarization | inhibition, % at 2.79 µM;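 active means inhibition above about 21% made by adding two undisclosed values, limit read from the data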
GSTO1 inh conf: confirmation of human GSTO1 inhibitors. shares compounds with GSTO1 counter. inhibition, % at 5.96 µM. actives 54% (n = 2,400). AID 2176. recombinant GSTO1, probe fluorescence polarization;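 active means inhibition above the primary screen's cutoff, its mean inhibition plus 3 SD, cut at about 35% in these data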;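 further: loss of polarization as inhibitors block binding of rhodamine sulfonate ester activity probe; 0% = GSTO1 with DMSO and 100% = wells lacking GSTO1 enzyme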
GSTO1 recomb ABPP: inhibitors of recombinant human GSTO1. shares compounds with GSTO1 counter. gel ABPP SE-Rh probe fluorescence. inhibition, % at 1 µM. actives 30% (n = 130). AID 463110;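 active means inhibition of the enzyme GSTO1 above about 75%, limit read from the data; inactive means inhibition below that limit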
The depositor's hits bear a star; i = inactive; x = no result given.

SMILES	TDP2 absorb	Apaf1 inhib	PAD4 inh	GSTO1 counter	PRMT1 FP inh	GSTO1 inh conf	others
N#Cc1nc(COc2ccccc2F)oc1NCCc1ccccc1	2	9	1	43*	1	18
C[C@@H]1CCN(C2CC2)S(=O)(=O)c2c(cccc2N2CC[C@@H](O)C2)O1	-1	x	x	x	5	x
O=C(O)c1ccc2cccc(O)c2n1	6	-20	-1	39*	6	22
C[C@@H]1O[C@@H](Oc2c(-c3cc(O)c(O)c(O)c3)oc3cc(O)cc(O)c3c2=O)[C@H](O)[C@H](O)[C@H]1O	-8	-3	0	54*	37*	16
COc1ccccc1CN1CC(C(=O)NCCCc2ccc(F)cc2)CCC1=O (stereo unspecified)	-3	3	-9	-2	3	x
O=[N+]([O-])c1ccccc1N/N=C/c1cccc(O)c1O	22	-2	1	49*	-2	8
NC(=O)c1ccc(N=C2C(=O)Nc3ccc([N+](=O)[O-])cc32)cc1	44*	56*	-2	71*	1	30
O=C(O)C1Nc2ccc(Br)cc2C2C=CCC12 (stereo unspecified)	x	10	8	51*	x	49*
Cc1noc(C)c1NC(=O)Nc1cccc2c1O[C@H](CN(C)S(=O)(=O)c1cccs1)[C@@H](C)CN([C@H](C)CO)C2=O	-7	10	-5	x	-4	x
O=C(O)c1ccc(N/N=C/C(Br)=C/c2ccccc2)cc1	-1	-16	2	64*	7	65*
CCOC(=O)C1(C)CCCN(C(=O)c2ccc(OC)cc2OC)C1 (stereo unspecified)	3	x	x	x	4	x
CCCC1NC(=S)N(C2CCCCC2)C1=O (stereo unspecified)	1	10	-1	40*	0	3
CCOC(=O)C1(Cc2ccccc2)CCN(Cc2ccccc2OC)CC1	5	x	x	x	2	x
CCCn1c(N)c(N(CCOC)C(=O)CSCC(=O)Nc2ccc(OC)cc2)c(=O)[nH]c1=O	-9	1	-2	-1	5	x
Cc1cc(O)c(N)c(C)c1Cl	-20	1	2	46*	18	3
CCN(c1ccccc1)S(=O)(=O)c1ccc(Cl)c(NC(=O)COC(=O)c2cc(O)c3ccccc3c2O)c1	x	48*	26*	51*	x	27
Cc1cc(=O)[nH]c(N/N=C/c2ccc(O)c(O)c2)n1	-5	5	0	42*	-4	7
CC(C)(C)C(=O)NC(c1ccccc1)c1c(O)ccc2ccccc12 (stereo unspecified)	-3	19	-5	53*	-4	6
CCCN(c1ccc(OCC)cc1)S(=O)(=O)c1ccc2c(c1)NC(=O)CO2	4	17	2	4	-3	x
O=C(O)c1cc(N/N=C/c2ccc(N3CCOCC3)s2)ccc1Cl	15	10	-3	39*	33*	18
CC(C)c1onc(C(=O)NCc2cccs2)c1[N+](=O)[O-]	6	1	1	41*	0	33
O=C(CCl)Nc1cc(S(=O)(=O)N2CCCCCC2)ccc1Cl	-1	5	5	96*	-4	96*
CC(=O)Oc1ccc(OC(C)=O)c(S(=O)(=O)c2ccc(C)c(C)c2)c1	-14	2	-1	47*	-5	7
CC(C)(C)OC(=O)N1c2ccccc2[C@]2(N3CCCC3)C[C@H](C(=O)O)N(C(=O)OC(C)(C)C)[C@H]12	-8	x	x	x	0	x
Nc1c(S(=O)(=O)c2cccs2)c2nc3ccccc3nc2n1CC1CCCO1 (stereo unspecified)	x	-3	-2	3	x	x
SMILES	TDP2 absorb	Apaf1 inhib	PAD4 inh	GSTO1 counter	PRMT1 FP inh	GSTO1 inh conf	others
Cc1cc(=O)n(-c2ccc(C(=O)O)cc2)[nH]1	22	9	2	63*	2	-1
O=C(O)C1Nc2c(O)cccc2C2C=CCC12 (stereo unspecified)	20	35	-3	61*	19	52*
O=S1(=O)c2ccc(N3CCSCC3)cc2Oc2ccccc2CN1Cc1cn(Cc2cccc(F)c2)nn1	3	x	x	x	0	x
Cc1ccccc1CC(=O)Nc1ccc2c(c1)c(=O)n(C)n2-c1cccs1	-2	x	x	x	4	x
COc1ccc2[nH]cc(C(=O)CCl)c2c1	-6	-6	4	83*	-5	100*
COc1cccc(N=Nc2ccc(O)c3ncccc23)c1	-20	35	-10	39*	-11	1
NS(=O)(=O)c1ccc(CCNC(=O)c2cccc3ccccc23)cc1	-11	-2	1	7	2	x
Cc1ccc(C2=CCN(C)C(=O)N2c2ccc(Br)cc2)cc1	-6	x	x	x	6	x
O=C(CNC(=O)c1ccco1)N=Nc1c(O)[nH]c2ccc([N+](=O)[O-])cc12	15	5	-7	50*	5	62*
O=[N+]([O-])c1ccc2c(c1N1CCCCC1)=NC1(CCCCC1)[N+]=2[O-]	-3	13	-2	57*	2	6
Cn1c(=O)c2[nH]c(-c3ccccc3O)nc2n(C)c1=O	x	7	-3	38*	x	13
CC(=O)N1N=C(c2ccccc2)OC1c1ccc([N+](=O)[O-])s1 (stereo unspecified)	x	37	-13	41*	x	14
COc1ccccc1Cc1c(-c2cccc(Br)c2)nc2ccc(C)cn12	0	x	x	x	1	x
CCN(CC(=O)Nc1c(F)cccc1F)C(=O)CCN1C(=O)C2CCCCC2C1=O (stereo unspecified)	14	-2	-1	-1	2	x
Nc1cc(=O)[nH]c(SCc2nnnn2-c2ccc(Cl)cc2)n1	-8	4	1	0	4	x
Cc1ccc(OCc2nnc(SCC(=O)Nc3cccc4ccccc34)n2Cc2ccco2)cc1	3	x	x	x	3	x
Cc1c(/C(O)=C2\C(=O)C(=O)N(CCN(C)C)C2c2ccccc2)cnn1-c1ccccc1 (stereo unspecified)	5	-9	-4	4	-2	x
CSc1ccc(C(c2c(C)[nH][nH]c2=O)c2c(C)[nH][nH]c2=O)cc1	19	22	-8	39*	-2	0
COC1=C(c2ccccc2)C(=O)c2ccccc2C1=O	7	16	-13	44*	1	35*
CCN1C[C@@H]2[C@@H]3C(=O)N(C)C(=O)[C@@H]3[C@](CC)(C(=O)OC)N2C1=NCc1ccccc1	10	x	x	x	2	x
COC/C=C/C1=CC2=CC(=O)C(C)(OC(=O)c3cnc4ccccc4n3)C(=O)C2=CN1CCc1c[nH]c2ccccc12 (stereo unspecified)	x	23	0	45*	x	6
Cc1ccc(NC(=O)CSc2nc(C)cc(=O)[nH]2)c(C)c1	-4	x	x	x	-1	x
